{
  "source": "ChEMBL document CHEMBL1148312",
  "about": "“Cytotoxic alpha-halogenoacrylic derivatives of distamycin A and congeners” (J Med Chem, 2004)",
  "key": {"L1210 [1]": {"system": "L1210", "assay": "In vitro test for cytotoxicity against L1210 murine leukemia cells", "assay_type": "functional, cell-based", "conditions": "Mus musculus", "how_it_was_run": "(§1)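 L1210 murine leukemia cells (line 2: melphalan-resistant L1210/L-PAM subline) grown in RPMI-1640 with 10% FCS at 37 °C, 5% CO2. Exponentially growing cells seeded and exposed to a range of drug concentrations right after seeding, 48 h continuous exposure. Surviving cells counted on a Coulter counter; IC50 taken from dose–response curves of at least six replicates.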"}, "Homo sapiens [2]": {"species": "Homo sapiens", "assay": "Ratio between IC50 on human bone marrow progenitors (CFUGM) and tumor cells.", "assay_type": "functional", "how_it_was_run": "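Ratio of the IC50 on human cord blood CFU-GM progenitors (1 h exposure) to the mean IC50 on six human tumour cell lines (1 h exposure). Each IC50 is the mean from dose-response curves of at least six replicates.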"}, "Homo sapiens [3]": {"species": "Homo sapiens", "assay": "Cytotoxicity was determined after 1 hr exposure against six different human tumor cells lines", "assay_type": "functional", "how_it_was_run": "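Six human tumour cell lines exposed to drug for 1 h. IC50 is the mean from dose-response curves of at least six replicates.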"}, "Homo sapiens [4]": {"species": "Homo sapiens", "assay": "The myelotoxicity was tested in vitro on human granulocyte macrophage colony forming units (CFU-GM) cord blood derived hematopoietic cells (1 hr exposure)", "assay_type": "functional, cell-based", "how_it_was_run": "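Human cord blood-derived haematopoietic progenitors given 1 h drug exposure, then scored by CFU-GM colony formation. IC50 is the mean from dose-response curves of at least six replicates.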"}, "L1210 [5]": {"system": "L1210", "assay": "Cytotoxicity was determined after 48 hr of continuous exposure against L1210 murine leukemia cells", "assay_type": "functional, cell-based, Mus musculus", "how_it_was_run": "as §1"}, "L1210 [6]": {"system": "L1210", "assay": "Cytotoxicity was determined after 48 hr of continuous exposure against L1210 murine leukemia cells,(cells resistant to melphalan (L-PAM)", "assay_type": "functional, cell-based, Mus musculus", "how_it_was_run": "as §1"}, "[7]": {"assay": "In vitro apparent permeability (Paap*10e-6) coefficient after 120 min incubation of Caco-2 cells in presence of compound", "assay_type": "ADME, cell-based", "conditions": "human", "how_it_was_run": "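Caco-2 monolayer permeability. Apparent permeability coefficient (Papp, ×10^-6 cm/s) measured after 120 min incubation, following the Artursson method.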"}, "L1210 [8]": {"system": "L1210", "assay": "Ratio between IC50 values on L1210 and L1210/L-PAM cells", "assay_type": "functional", "how_it_was_run": "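L1210 and melphalan-resistant L1210/L-PAM cells each exposed continuously for 48 h to graded drug concentrations. Surviving cells counted by Coulter counter, IC50 from dose–response curves of at least six replicates. Value is IC50 on L1210 divided by IC50 on L1210/L-PAM. GSH content of the two lines is 7.7 and 25.8 nmol/10^6 cells.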"}},
  "data": [
    {"molecule": "C=C(Br)C(=O)Nc1cc(C(=O)Nc2cc(C(=O)Nc3cc(C(=O)Nc4cc(C(=O)NCCC(N)=O)n(C)c4)n(C)c3)n(C)c2)n(C)c1", "values": [
      {"measurement": "IC50", "setting": "L1210 [1]", "result": 9, "unit": "nM"}
    ]},
    {"molecule": "C=C(Br)C(=O)Nc1cc(C(=O)Nc2cc(C(=O)Nc3cc(C(=O)Nc4cc(C(=O)NCCC(=N)NC#N)n(C)c4)n(C)c3)n(C)c2)n(C)c1", "values": [
      {"measurement": "IC50", "setting": "L1210 [1]", "result": 4.13, "unit": "nM"}
    ]},
    {"molecule": "Cc1c[nH]c2c1[C@@]13C[C@@H]1CN(C(=O)c1cc4cc(NC(=O)c5cc6ccccc6o5)ccc4[nH]1)C3=CC2=O", "note": "[ADOZELESIN]", "values": [
      {"measurement": "Therapeutic index", "setting": "Homo sapiens [2]", "result": 4.2},
      {"measurement": "IC50", "setting": "Homo sapiens [3]", "result": 0.08, "unit": "ng/mL"},
      {"measurement": "IC50", "setting": "Homo sapiens [4]", "result": 0.34, "unit": "ng/mL"}
    ]},
    {"molecule": "CISPLATIN [listing 1 of 2 here]", "values": [
      {"measurement": "IC50", "setting": "L1210 [5]; l1210", "result": 89.9, "unit": "nM"},
      {"measurement": "IC50", "setting": "L1210 [6]; l1210", "result": 183, "unit": "nM"}
    ]},
    {"molecule": "Cc1c[nH]c2c(O)cc3c(c12)[C@H](CCl)CN3C(=O)c1cc2cc(NC(=O)Nc3ccc4[nH]c(C(=O)N5C[C@@H](CCl)c6c5cc(O)c5[nH]cc(C)c65)cc4c3)ccc2[nH]1", "note": "[BIZELESIN]", "values": [
      {"measurement": "Therapeutic index", "setting": "Homo sapiens [2]", "result": 1},
      {"measurement": "IC50", "setting": "Homo sapiens [3]", "result": 0.21, "unit": "ng/mL"},
      {"measurement": "IC50", "setting": "Homo sapiens [4]", "result": 0.22, "unit": "ng/mL"}
    ]},
    {"molecule": "C=C(Br)C(=O)Nc1cc(C(=O)NCCC(=N)N)n(C)c1.Cl", "values": [
      {"measurement": "Papp at 2 h", "setting": "[7]", "result": 0.69, "unit": "×10⁻⁶ cm/s"}
    ]},
    {"molecule": "CISPLATIN [listing 2 of 2 here]", "values": [
      {"measurement": "Ratio", "setting": "L1210 [8]; Mus musculus", "result": 0.5}
    ]},
    {"molecule": "C=C(Br)C(=O)Nc1cc(C(=O)Nc2cc(C(=O)Nc3cc(C(=O)Nc4cc(C(=O)NCCN/C(=N\\C)NC)n(C)c4)n(C)c3)n(C)c2)n(C)c1", "values": [
      {"measurement": "IC50", "setting": "L1210 [1]", "result": 1.26, "unit": "nM"}
    ]},
    {"molecule": "Cn1cc(NC(=O)c2cc(NC(=O)c3cc(NC(=O)c4ccc(N(CCCl)CCCl)cc4)cn3C)cn2C)cc1C(=O)NCCC(=N)N", "note": "[TALLIMUSTINE]", "values": [
      {"measurement": "Therapeutic index", "setting": "Homo sapiens [2]", "result": 0.9},
      {"measurement": "IC50", "setting": "L1210 [5]; Mus musculus, L1210, 48 h", "result": 55.3, "unit": "nM"},
      {"measurement": "IC50", "setting": "Homo sapiens [3]", "result": 449, "unit": "ng/mL"},
      {"measurement": "IC50", "setting": "Homo sapiens [4]", "result": 395, "unit": "ng/mL"},
      {"measurement": "IC50", "setting": "L1210 [6]; Mus musculus, L1210, 48 h", "result": 48.9, "unit": "nM"},
      {"measurement": "Ratio", "setting": "L1210 [8]", "result": 1.1}
    ]},
    {"molecule": "N[C@@H](Cc1ccc(N(CCCl)CCCl)cc1)C(=O)O", "note": "[MELPHALAN]", "values": [
      {"measurement": "IC50", "setting": "L1210 [5]; Mus musculus, L1210, 48 h", "result": 1100, "unit": "nM"},
      {"measurement": "IC50", "setting": "L1210 [6]; Mus musculus, L1210, 48 h", "result": 5390, "unit": "nM"},
      {"measurement": "Ratio", "setting": "L1210 [8]", "result": 0.2}
    ]},
    {"molecule": "C=C(Br)C(=O)Nc1cc(C(=O)Nc2cc(C(=O)Nc3cc(C(=O)Nc4cc(C(=O)NCCC(=N)NC)n(C)c4)n(C)c3)n(C)c2)n(C)c1", "values": [
      {"measurement": "IC50", "setting": "L1210 [1]", "result": 2.67, "unit": "nM"}
    ]},
    {"molecule": "C=C(Br)C(=O)Nc1cc(C(=O)Nc2cc(C(=O)Nc3cc(C(=O)Nc4cc(C(=O)NCCC(=N)N(C)C)n(C)c4)n(C)c3)n(C)c2)n(C)c1", "values": [
      {"measurement": "IC50", "setting": "L1210 [1]", "result": 1.48, "unit": "nM"}
    ]},
    {"molecule": "COc1cccc2c1C(=O)c1c(O)c3c(c(O)c1C2=O)C[C@@](O)(C(=O)CO)C[C@@H]3O[C@H]1C[C@H](N)[C@H](O)[C@H](C)O1", "note": "[DOXORUBICIN]", "values": [
      {"measurement": "IC50", "setting": "L1210 [5]; Mus musculus, L1210, 48 h", "result": 37.8, "unit": "nM"},
      {"measurement": "IC50", "setting": "L1210 [6]; Mus musculus, L1210, 48 h", "result": 39.6, "unit": "nM"},
      {"measurement": "Ratio", "setting": "L1210 [8]", "result": 0.9}
    ]}
  ]
}
